The text below walks through data of PubChem BioAssay.

Active and inactive are the calls of the source.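 The calls were made as follows, unless noted: active = viability at or below 30% in both replicate assays; inconclusive = viability at or below 30% in just one of the two assays; inactive = the rest.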

The nature of test [1]: Her2 expression decrease, cell viability multiplex – SKBR3 breast tumor cells, AlphaScreen, ATP viability, primary screen (AID 461;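 active = Her2 level under about 52% in both replicate screens, with viability over 70% of control, limit read from the data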;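 as to Her2 level: lower value means less Her2 protein in the cells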;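 as to viability: percent of carrier control wells set as 100% viability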). The conditions noted are these: SKBR3 Her2 protein level, 18-24 h, measured here: SKBR3 viability, ATP luminescence, at 10 µM. Background: In Alpha technology, singlet oxygen from a donor bead excites a nearby acceptor bead.
Test [2] addresses Receptor tyrosine-protein kinase erbB-2 (Homo sapiens) (UniProt P04626). The description is as above. The note with it: 18-24 h, at 10 µM, stronger effect = lower value.
Test [3] can be described thus: reduced viability of SK-BR-3 breast cancer cells – cell-based, 24 h, human, pilot screen (AID 572;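 active = viability at or below 10% of carrier control in both of two separate runs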;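 also: compound exposure lasted between 18 and 24 h rather than exactly 24 h; 100% = carrier-treated control wells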). The note with it: SK-BR-3 viability, CellTiter-Glo luminescence, at 10 µM, stronger effect = lower value. For orientation: Cellular ATP, detected with luciferase, serves as a proxy for viable cell number.
Test [4] can be described thus: HUVEC growth inhibition – cell-based, human, primary screen (AID 575).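 Also: 100% = median of untreated cell wells with 0.1% DMSO on each plate.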 The note with it: HUVEC proliferation, CellTiter-Glo luminescence, 72 h; at 10 µM; stronger effect = lower value. An outline of the steps:
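material = primary HUVEC, no more than 12 passages | input = 1250 cells per well | controls = vehicle and MePR control wells | measured by = CTG luminescence | times = 72 h compound incubation | format = collagen-coated 384-well format | read-out = % viability vs DMSO wells | doses = single 10 µM dose, 0.1% DMSO, from 5x medium stock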

Test [5] is described as follows: H69AR cell proliferation blockers – human, duplicate replicates, primary screen (AID 580;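 active = viability at or under a set limit in both replicates, limit being median viability minus 3 SD, cut at about 48% in these data, passing the limit was not always enough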;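 also: 100% = mean luminescence of untreated wells and 0% = no signal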). The note with it: H69AR lung tumor cells viability, ATP luminescence, 72 h; at 10 µM; stronger effect = lower value.
A short description of test [6]: MRP1 drug-resistance reversers in H69AR cells – cell-based, doxorubicin co-treatment, pilot screen (AID 601;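 active = viability loss from added drug above about 55%, and viability with drug at most 40%, in both replicates, limit read from the data, passing the limit was not always enough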). The conditions noted are these: CellTiter-Glo, 72 h, at 10 µM; for differential viability (reversal): stronger effect = higher value.
Test [7] can be described thus: yeast transport mutant growth inhibition pilot in 384-well plates, post-Golgi transport modulator project (AID 636; in the data active = inhibition above about 31%). The conditions noted are these: absorbance 615 nm, about 18 h, stronger effect = higher value.
Test [8] is described as follows: growth suppression of yeast trafficking mutant, preliminary HTS, modulators of trafficking downstream of Golgi apparatus project, 1536-format plate, OD 615 nm (AID 637; in the data active = inhibition above about 30%). The note with it: yeast transport mutant growth, absorbance 615 nm, 18 h; stronger effect = higher value.
The mark [9] stands for this setting: H69AR cells + 2 uM doxorubicin, measured here: viability with 2 uM doxorubicin, stronger effect = lower value.
Setting [10] is: H69AR cells, compound alone cytotoxicity.

Sequence of Receptor tyrosine-protein kinase erbB-2 (Homo sapiens) (P04626 whole entry, looked up): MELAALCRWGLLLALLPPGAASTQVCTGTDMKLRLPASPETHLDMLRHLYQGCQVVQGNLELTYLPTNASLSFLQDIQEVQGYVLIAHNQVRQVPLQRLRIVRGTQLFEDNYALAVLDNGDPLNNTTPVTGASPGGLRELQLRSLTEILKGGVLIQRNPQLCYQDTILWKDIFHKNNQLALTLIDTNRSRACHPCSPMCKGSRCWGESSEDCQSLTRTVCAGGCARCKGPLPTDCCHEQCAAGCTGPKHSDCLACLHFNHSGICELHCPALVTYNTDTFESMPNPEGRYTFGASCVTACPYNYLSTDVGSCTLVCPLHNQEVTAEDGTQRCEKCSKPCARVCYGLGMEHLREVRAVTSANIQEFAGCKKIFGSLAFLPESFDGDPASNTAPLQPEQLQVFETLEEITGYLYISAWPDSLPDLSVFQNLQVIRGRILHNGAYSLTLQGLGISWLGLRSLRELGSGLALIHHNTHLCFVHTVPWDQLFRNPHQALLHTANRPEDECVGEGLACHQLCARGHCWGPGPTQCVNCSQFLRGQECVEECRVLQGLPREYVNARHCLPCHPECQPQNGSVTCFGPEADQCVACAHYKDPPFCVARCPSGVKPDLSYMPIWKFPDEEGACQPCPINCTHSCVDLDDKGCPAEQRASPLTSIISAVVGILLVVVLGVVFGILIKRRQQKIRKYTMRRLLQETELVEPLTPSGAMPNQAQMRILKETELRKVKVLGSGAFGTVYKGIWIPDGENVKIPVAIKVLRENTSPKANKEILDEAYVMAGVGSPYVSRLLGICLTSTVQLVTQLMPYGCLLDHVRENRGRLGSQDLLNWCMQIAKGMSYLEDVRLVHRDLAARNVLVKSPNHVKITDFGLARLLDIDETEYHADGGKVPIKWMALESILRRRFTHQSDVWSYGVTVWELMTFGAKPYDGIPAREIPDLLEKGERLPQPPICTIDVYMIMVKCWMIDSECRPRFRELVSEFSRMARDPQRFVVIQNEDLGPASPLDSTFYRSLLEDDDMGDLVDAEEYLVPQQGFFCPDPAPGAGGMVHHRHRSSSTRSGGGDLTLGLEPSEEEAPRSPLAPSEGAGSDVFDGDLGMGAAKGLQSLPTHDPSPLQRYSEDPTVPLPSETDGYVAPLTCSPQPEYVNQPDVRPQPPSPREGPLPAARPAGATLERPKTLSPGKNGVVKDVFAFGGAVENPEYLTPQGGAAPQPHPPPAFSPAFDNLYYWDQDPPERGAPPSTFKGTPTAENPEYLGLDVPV

In the case of `CCc1cccc2c(=O)c(C(=O)N3CCCCCC3)c[nH]c12`, the viability in test [1] is 104%; in test [3] it was 104% (inactive); in test [4] it was 98.4% (inactive); in test [5], 97.5% (inactive); in test [6] (setting [9]), 96.1%; in test [6] (setting [10]) it was 97.5%. Also, the Her2 level in test [2] was 102% (inactive). The differential viability (reversal) in test [6] (H69AR cells + 2 uM doxorubicin) was 1.41% (inactive). For the same compound, the inhibition is -2% (inactive) in test [7] and -6.94% (inactive) in test [8].
With `CCOC(=O)C1CCN(c2nc3ccccc3nc2C(C#N)C(=O)OCCOC)CC1` (stereo not given), the viability in test [1] is 97%; in test [3], 97% (inactive); in test [4], 78.3% (inactive); in test [5], 79.4% (inactive); in test [6] (setting [9]), 51.7%; in test [6] (setting [10]), 79.4%. In addition, in test [2], the Her2 level is 98% (inactive). Also, in test [6] (H69AR cells + 2 uM doxorubicin), the differential viability (reversal) is 27.7% (inactive). In addition, the inhibition in test [7] was -6.71% (inactive); in test [8] it was 0.16% (inactive).
As for `O=C(c1ccco1)N1CCN(S(=O)(=O)c2ccc(C3CCCCC3)cc2)CC1`, the viability in test [1] was 96%; in test [3], 96% (inactive); in test [4], 99.9% (inactive); in test [5] it was 85.6% (inactive); in test [6] (setting [9]) it was 85.1%; in test [6] (setting [10]), 85.6%. Further, the Her2 level in test [2] is 97.5% (inactive). In addition, the differential viability (reversal) in test [6] (H69AR cells + 2 uM doxorubicin) is 0.505% (inactive). The inhibition was -4.53% (inactive) in test [7] and 2.42% (inactive) in test [8].
As to `CCOc1ccc(C2C(C#N)=C(N)Oc3cc(C)n(CCN(C)C)c(=O)c32)cc1OCC` (stereo not given), the viability in test [1] is 84%; in test [3], 84% (inactive); in test [4], 90.3% (inactive); in test [5], 101% (inactive); in test [6] (setting [9]) it was 83.3%; in test [6] (setting [10]), 101%. The Her2 level in test [2] is 79.5% (inactive). The differential viability (reversal) in test [6] (H69AR cells + 2 uM doxorubicin) is 17.7% (inactive). In addition, the results for the inhibition in test [7] and in test [8] were -4.32% (inactive) and -1.43% (inactive), respectively.
Consider `COc1ccc(C(=O)Nc2ccc(C)cn2)c(OC)c1`, for which the viability in test [1] was 73.5%; in test [3], 73.5% (inactive); in test [4] it was 102% (inactive); in test [5], 85.4% (inactive); in test [6] (setting [9]), 74.2%; in test [6] (setting [10]), 85.4%. Further, the Her2 level in test [2] was 77% (inactive). Besides, the differential viability (reversal) in test [6] (H69AR cells + 2 uM doxorubicin) was 11.2% (inactive). Moreover, the inhibition in test [7] was -4.19% (inactive); in test [8] it was 0.98% (inactive).
On to `Clc1ccc2nc(N3CCCCC3)[nH]c2c1`, for which the viability in test [1] is 90.5%; in test [3], 90.5% (inactive); in test [4], 105% (inactive); in test [5], 91.9% (inactive); in test [6] (setting [9]) it was 80.3%; in test [6] (setting [10]), 91.9%. Moreover, in test [2], the Her2 level was 78.5% (inactive). For the same compound, in test [6] (H69AR cells + 2 uM doxorubicin), the differential viability (reversal) is 11.6% (inactive). Moreover, the inhibition in test [7] was -7.84% (inactive); in test [8], 2.79% (inactive).
Consider `Cc1ccc(-n2nnnc2SCC(=O)c2cc(C)n(CC3CCCO3)c2C)cc1` (stereo not given), for which the viability in test [1] is 83.5%; in test [3], 83.5% (inactive); in test [4], 70.8% (inactive); in test [5], 86% (inactive); in test [6] (setting [9]) it was 95.7%; in test [6] (setting [10]), 86%. In test [2], the Her2 level was 106% (inactive). Further, the differential viability (reversal) in test [6] (H69AR cells + 2 uM doxorubicin) was -9.62% (inactive). Further, the inhibition in test [7] was -5.07% (inactive); in test [8], 0.48% (inactive).
For `Cc1cc(C)c2c(n1)sc1c(N3CCOCC3)ncnc12`, the viability in test [1] was 91%; in test [3] it was 91% (inactive); in test [4] it was 25.4% (active); in test [5] it was 76.6% (inactive); in test [6] (setting [9]), 75.7%; in test [6] (setting [10]) it was 76.6%. The Her2 level in test [2] was 90% (inactive). Besides, the differential viability (reversal) in test [6] (H69AR cells + 2 uM doxorubicin) is 0.885% (inactive). The inhibition is -6.35% (inactive) in test [7] and 0.67% (inactive) in test [8].
`Cc1ccc(NS(=O)(=O)c2cn(C)cn2)cc1`: the viability was 95% in test [1]; 95% (inactive) in test [3]; 100% (inactive) in test [4]; 92.7% (inactive) in test [5]; 86.8% in test [6] (setting [9]); 92.7% in test [6] (setting [10]). In addition, in test [2], the Her2 level is 88% (inactive). For the same compound, the differential viability (reversal) in test [6] (H69AR cells + 2 uM doxorubicin) was 5.86% (inactive). Also, the inhibition in test [7] is -2.63% (inactive); in test [8], 2.36% (inactive).
As to `O=C(CSc1nnc(-c2cccs2)o1)N1CCOCC1`, the viability is 107% in test [1]; 107% (inactive) in test [3]; 99.4% (inactive) in test [4]; 96.6% (inactive) in test [5]; 101% in test [6] (setting [9]); 96.6% in test [6] (setting [10]). In addition, the Her2 level in test [2] is 92.5% (inactive). In test [6] (H69AR cells + 2 uM doxorubicin), the differential viability (reversal) was -4.63% (inactive). The inhibition in test [7] was -3.6% (inactive); in test [8] it was -1.45% (inactive).
Take `OCCNCC(O)Cn1ccc2ccccc21` (stereo not given): the viability in test [1] was 118%; in test [3], 118% (inactive); in test [4], 107% (inactive); in test [5] it was 88.6% (inactive); in test [6] (setting [9]), 88.6%; in test [6] (setting [10]), 88.6%. Also, in test [2], the Her2 level was 94.5% (inactive). In addition, the differential viability (reversal) in test [6] (H69AR cells + 2 uM doxorubicin) is 0.01% (inactive). For the same compound, the inhibition in test [7] is -3.77% (inactive); in test [8], -0.16% (inactive).
For `CC(C)(C)C1=C[C@@H](CO)C[C@@H](CO)C1`, the viability in test [1] was 86%; in test [3] it was 86% (inactive); in test [4] it was 94.2% (inactive); in test [5], 87.3% (inactive); in test [6] (setting [9]), 87.9%; in test [6] (setting [10]), 87.3%. In addition, the Her2 level in test [2] is 87% (inactive). For the same compound, the differential viability (reversal) in test [6] (H69AR cells + 2 uM doxorubicin) was -0.585% (inactive). For the same compound, the inhibition in test [7] is -4.13% (inactive); in test [8] it was -5.08% (inactive).
For `COc1ccc(-n2c(Cc3cccn3C)nnc2SCC(=O)NCC2CCCO2)cc1` (stereo not given), the viability is 100% in test [1]; 100% (inactive) in test [3]; 93.9% (inactive) in test [4]; 100% (inactive) in test [5]; 92.3% in test [6] (setting [9]); 100% in test [6] (setting [10]). Also, the Her2 level in test [2] is 107% (inactive). For the same compound, in test [6] (H69AR cells + 2 uM doxorubicin), the differential viability (reversal) is 7.7% (inactive). The results for the inhibition in test [7] and in test [8] were -0.9% (inactive) and 3% (inactive), respectively.
As for `C=CCn1c(-c2cccs2)nc2nc3ccccc3nc21`, the viability in test [1] is 87%; in test [3] it was 87% (inactive); in test [4], 80.2% (inactive); in test [5], 54.3% (inactive); in test [6] (setting [9]), 72.9%; in test [6] (setting [10]) it was 54.3%. Besides, in test [2], the Her2 level was 106% (inactive). For the same compound, the differential viability (reversal) in test [6] (H69AR cells + 2 uM doxorubicin) was -18.6% (inactive). Moreover, the values for the inhibition in test [7] and in test [8] were -1.82% (inactive) and -8.73% (inactive), respectively.
In the case of `COc1ccc(OC)c(NC(=O)C2CCN(c3cc(-c4ccccc4)nc4ncnn34)CC2)c1`, the viability in test [1] was 95.5%; in test [3] it was 95.5% (inactive); in test [4], 71% (inactive); in test [5] it was 75.4% (inactive); in test [6] (setting [9]), 76.1%; in test [6] (setting [10]), 75.4%. The Her2 level in test [2] was 76.5% (inactive). Besides, in test [6] (H69AR cells + 2 uM doxorubicin), the differential viability (reversal) is -0.75% (inactive). The inhibition in test [7] was -0.66% (inactive); in test [8], -0.48% (inactive).

What is called viability is a read-out of living cells in per cent, often relative to untreated cells. By inhibition is commonly meant the drop in the measured response relative to a control, in per cent.
